# pIC50: −log10 of the molar value.
# Key:
# [1] = biological target: T1, CYP2B6 (Homo sapiens, UniProt P20813); assay: Human CYP450 inhibition assay; type: in vitro ADME
# T1 sequence (P20813 1-491): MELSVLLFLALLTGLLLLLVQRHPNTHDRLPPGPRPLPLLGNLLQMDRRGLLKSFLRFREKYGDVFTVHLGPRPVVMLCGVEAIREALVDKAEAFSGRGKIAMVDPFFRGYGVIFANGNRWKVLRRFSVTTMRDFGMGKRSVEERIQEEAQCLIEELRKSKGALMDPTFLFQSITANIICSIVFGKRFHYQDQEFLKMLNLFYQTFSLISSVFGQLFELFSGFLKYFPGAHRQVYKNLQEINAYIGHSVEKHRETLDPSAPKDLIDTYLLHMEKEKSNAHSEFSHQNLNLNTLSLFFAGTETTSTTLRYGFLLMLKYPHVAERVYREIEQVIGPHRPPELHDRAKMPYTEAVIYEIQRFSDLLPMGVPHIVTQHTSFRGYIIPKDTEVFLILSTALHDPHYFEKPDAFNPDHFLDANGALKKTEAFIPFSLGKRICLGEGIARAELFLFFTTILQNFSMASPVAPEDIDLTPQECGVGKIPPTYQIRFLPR
# [2] = biological target: hERG potassium channels (Homo sapiens, UniProt Q12809); assay: hERG channel Qpatch assay; type: cell-based
# [3] = system: P. aeruginosa PAO1; assay: C. elegans liquid medium killing and rescue assay; type: in vivo, Caenorhabditis elegans
# [4] = Water solubility assay; type: physicochemical; conditions: thermodynamic from solid
# Procedure, shortened: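 Standard curve made from methanol solutions (0.56–0.0011 mg/mL) using HPLC UV peak area at 254 nm. Excess solid stirred in water for 24 h to give a […] solution, then analysed by HPLC at 254 nm. Solubility calculated from the standard curve.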
# [5] = Stability in liver microsomes; type: in vitro ADME, human
# [6] = system: P. aeruginosa DK2; assay: Intracellular ROS detection; type: cell-based, Pseudomonas aeruginosa; conditions: alone and in combination with PB
# Procedure, shortened: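 Drug-treated bacteria collected and suspended in DCFH-DA (final 10 μmol/L), then incubated 20 min at 37 ℃. Cells resuspended in LB, centrifuged 5000 rpm for 5 min and washed to remove free probe. Fluorescence read at 488 nm excitation and 525 nm emission.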
# [7] = system: P. aeruginosa DK2; assay: Oxidative stress; type: cell-based, Pseudomonas aeruginosa; conditions: PB 0.25 or 0.5 μg/mL; 15 or A22 4 or 8 μg/mL, with or without PB
# Procedure, shortened: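 Culture diluted to 0.01 and treated with compounds. At OD600 1.0, 3 mL collected, washed in 1 mL PBS, then resuspended in PBS with 0.2 mol/L H2O2 and shaken 15 min at 37 ℃. Suspensions diluted 10^1–10^7 in PBS, 5 μL spotted onto LB agar, and incubated 37 ℃ for 1–2 days before colony counting.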
# [8] = biological target: CYP2C19 (Homo sapiens, UniProt P33261); assay: Human CYP450 inhibition assay; type: in vitro ADME; conditions: Inhibition for CYP isoforms IC50, 2C19, human liver microsomes, 40 min
# [9] = system: P. aeruginosa DK2; assay: Biofilm production assay; type: cell-based, Pseudomonas aeruginosa
# Procedure, shortened: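 Overnight LB culture (37 ℃, 200 rpm) diluted to OD600 0.01 and treated with compound alone or with polymyxin B. Cells inoculated 1:100 into CPG medium and grown 24 h at 37 ℃, then stained 30 min with 0.1% crystal violet. After water rinses and 1 h air drying, dye solubilised in 95% ethanol; OD570 read. For imaging, coverslip biofilms washed with PBS (pH 7.2), dried 60 ℃ 30 min, stained 15 min with acridine orange/ethidium bromide and examined by confocal microscopy.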
# [10] = system: 293 T; assay: Mammalian cytotoxicity, CCK8; type: cell-based; conditions: Homo sapiens, HEK-293T, 24 h, read-out: 293 T IC50, CCK8, 1 day incubation
# Procedure, shortened: (§1)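 Cells seeded at 10,000 per well in medium with 10% serum. Serially diluted compound added 24 h later and incubated 1 day. Viability measured with CCK8 reagent per kit instructions and expressed as percent of vehicle-treated cells (set to 100).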
# [11] = system: HUVEC; assay: Mammalian cytotoxicity, CCK8; type: cell-based; conditions: Homo sapiens, 24 h, read-out: HUVEC IC50, CCK8, 1 day incubation
# Procedure, shortened: as §1
# [12] = system: P. aeruginosa DK2; assay: Intracellular NADH oxidase; type: cell-based, Pseudomonas aeruginosa
# Procedure, shortened: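 Bacteria treated with compounds singly and in combination; 1 mL harvested at OD600 = 1.0. NOX activity measured with a commercial kit by its extraction method and expressed as relative activity.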
# [13] = biological target: CYP3A4 (Homo sapiens, UniProt P08684); assay: Human CYP450 inhibition assay; type: in vitro ADME
# [14] = biological target: CYP2C9 (Homo sapiens, UniProt P11712); assay: Human CYP450 inhibition assay; type: in vitro ADME
# [15] = biological target: T2, CYP2C8 (Homo sapiens, UniProt P10632); assay: Human CYP450 inhibition assay; type: in vitro ADME
# T2 sequence (P10632 1-490): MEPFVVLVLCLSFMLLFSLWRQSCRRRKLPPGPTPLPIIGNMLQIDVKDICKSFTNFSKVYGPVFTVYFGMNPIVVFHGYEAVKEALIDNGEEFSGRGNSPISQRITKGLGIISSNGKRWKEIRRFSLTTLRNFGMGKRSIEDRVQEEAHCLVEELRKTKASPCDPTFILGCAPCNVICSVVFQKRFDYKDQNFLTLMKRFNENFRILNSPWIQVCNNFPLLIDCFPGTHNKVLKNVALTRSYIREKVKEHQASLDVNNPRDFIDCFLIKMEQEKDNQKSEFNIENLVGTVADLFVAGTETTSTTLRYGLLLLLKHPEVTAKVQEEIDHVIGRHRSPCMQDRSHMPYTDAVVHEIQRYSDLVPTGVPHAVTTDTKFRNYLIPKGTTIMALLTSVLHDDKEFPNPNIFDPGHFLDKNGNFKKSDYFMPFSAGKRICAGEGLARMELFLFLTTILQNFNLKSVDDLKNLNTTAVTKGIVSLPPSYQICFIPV
# [16] = Stability in liver microsomes; type: in vitro ADME, mouse
# [17] = system: P. aeruginosa DK2; assay: Murine wound infection model; type: in vivo, BALB/c female mice; conditions: mouse
# Procedure, shortened: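 Female mice, 6–8 weeks old and 20–22 g, were anesthetized with 4% chloral hydrate and shaved dorsally. A ~5 mm wound was made and inoculated with 30 μL DK2 (5 × 10^8 CFU). From 48 h post-infection, wounds received saline, polymyxin alone, or polymyxin plus test compound twice daily. Test compound was given in saline with 0.1% Tween 80 and polymyxin in saline. Wounds and body weight were monitored daily. Wound tissue was homogenized in sterile PBS and plated for CFU.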
# [18] = Plasma protein binding assay; type: in vitro ADME; conditions: human
# Procedure, shortened: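 Equilibrium dialysis: compound-spiked plasma placed on the donor side, blank buffer on the receiver side, 5 h at 37 ℃; T0 plasma samples also taken. Donor and receiver aliquots matrix-matched with the opposite matrix. Quenched with acetonitrile containing internal standard, vortexed, centrifuged 4000×g 10 min, and supernatant diluted with water. Analysed by LC–MS/MS alongside reference compounds.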
# [19] = system: P. aeruginosa DK2; assay: Time-kill assay; type: cell-based, Pseudomonas aeruginosa; conditions: for Effect on bacterial growth when used alone (time-kill): A22 10 or 20 μmol/L, PB 0.5 or 1 μg/mL
# [20] = biological target: T3, CYP1A2 (Homo sapiens, UniProt P05177); assay: Human CYP450 inhibition assay; type: in vitro ADME
# T3 sequence (P05177 1-516): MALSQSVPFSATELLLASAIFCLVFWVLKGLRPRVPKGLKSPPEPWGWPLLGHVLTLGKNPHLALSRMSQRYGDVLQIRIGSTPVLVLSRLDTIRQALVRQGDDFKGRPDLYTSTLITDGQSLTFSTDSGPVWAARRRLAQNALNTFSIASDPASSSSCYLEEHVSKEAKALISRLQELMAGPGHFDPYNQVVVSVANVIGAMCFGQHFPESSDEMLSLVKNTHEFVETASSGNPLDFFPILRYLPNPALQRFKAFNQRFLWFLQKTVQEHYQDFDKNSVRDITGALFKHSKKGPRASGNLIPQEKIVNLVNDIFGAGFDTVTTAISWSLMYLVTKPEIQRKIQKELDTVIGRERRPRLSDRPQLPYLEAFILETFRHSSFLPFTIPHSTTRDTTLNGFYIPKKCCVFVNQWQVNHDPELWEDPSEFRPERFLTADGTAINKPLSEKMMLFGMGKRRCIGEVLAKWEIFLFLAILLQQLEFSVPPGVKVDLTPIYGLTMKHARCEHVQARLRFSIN
# [21] = system: P. aeruginosa DK2; assay: Bacterial ATP level assay; type: cell-based, Pseudomonas aeruginosa
# Procedure, shortened: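 Cells treated with compounds singly and in combination and harvested at OD600 = 1.0 (2 mL), centrifuged, then extraction solution added. Lysed by sonication in an ice bath; extract kept on ice. Absorbance read at 340 nm at 10 s and again after 3 min at 25 ℃ using a commercial ATP kit. ATP expressed relative to control.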
# [22] = biological target: CYP2D6 (Homo sapiens, UniProt P10635); assay: Human CYP450 inhibition assay; type: in vitro ADME
# [23] = system: P. aeruginosa DK2; assay: MIC by micro broth dilution; type: cell-based, Pseudomonas aeruginosa; conditions: for MIC: Pseudomonas aeruginosa, DK2, 18 h, read-out: MIC, derivative alone, P. aeruginosa DK2, 18 h, 100% growth inhibition; for MIC, antibiotic alone: P. aeruginosa DK2
# [24] = system: P. aeruginosa DK2; assay: Resistance assay by serial passaging; type: cell-based, Pseudomonas aeruginosa; conditions: passaged with PB alone (64 μg/mL); start 256 μg/mL
# CYP2D6, sequence (P10635 whole entry): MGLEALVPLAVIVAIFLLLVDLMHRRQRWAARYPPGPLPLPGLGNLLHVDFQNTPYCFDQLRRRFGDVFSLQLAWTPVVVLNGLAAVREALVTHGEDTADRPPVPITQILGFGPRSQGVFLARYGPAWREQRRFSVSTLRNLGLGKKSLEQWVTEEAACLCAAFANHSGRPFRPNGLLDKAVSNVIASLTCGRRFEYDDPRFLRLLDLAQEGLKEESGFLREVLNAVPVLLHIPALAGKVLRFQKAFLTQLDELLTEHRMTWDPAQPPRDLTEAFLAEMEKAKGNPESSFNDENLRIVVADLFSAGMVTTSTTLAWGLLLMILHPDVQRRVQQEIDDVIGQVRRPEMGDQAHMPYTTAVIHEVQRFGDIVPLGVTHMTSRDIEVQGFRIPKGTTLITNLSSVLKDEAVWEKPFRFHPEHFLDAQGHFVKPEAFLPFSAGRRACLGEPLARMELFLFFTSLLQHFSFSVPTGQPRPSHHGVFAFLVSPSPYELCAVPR
# CYP2C19, sequence (P33261 whole entry, canonical isoform): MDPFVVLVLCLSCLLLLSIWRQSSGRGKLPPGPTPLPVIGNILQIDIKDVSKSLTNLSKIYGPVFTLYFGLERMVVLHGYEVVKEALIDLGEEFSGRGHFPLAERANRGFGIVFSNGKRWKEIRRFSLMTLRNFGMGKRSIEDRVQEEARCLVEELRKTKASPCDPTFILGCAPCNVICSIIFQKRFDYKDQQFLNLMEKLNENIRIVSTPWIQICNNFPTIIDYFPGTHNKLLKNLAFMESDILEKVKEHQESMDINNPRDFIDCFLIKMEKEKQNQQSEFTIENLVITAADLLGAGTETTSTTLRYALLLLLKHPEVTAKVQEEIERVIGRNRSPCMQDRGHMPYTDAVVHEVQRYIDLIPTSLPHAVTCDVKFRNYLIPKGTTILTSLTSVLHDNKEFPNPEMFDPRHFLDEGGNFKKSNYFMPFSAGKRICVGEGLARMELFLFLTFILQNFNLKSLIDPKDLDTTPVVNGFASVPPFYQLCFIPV
# CYP2C9, sequence (P11712 whole entry): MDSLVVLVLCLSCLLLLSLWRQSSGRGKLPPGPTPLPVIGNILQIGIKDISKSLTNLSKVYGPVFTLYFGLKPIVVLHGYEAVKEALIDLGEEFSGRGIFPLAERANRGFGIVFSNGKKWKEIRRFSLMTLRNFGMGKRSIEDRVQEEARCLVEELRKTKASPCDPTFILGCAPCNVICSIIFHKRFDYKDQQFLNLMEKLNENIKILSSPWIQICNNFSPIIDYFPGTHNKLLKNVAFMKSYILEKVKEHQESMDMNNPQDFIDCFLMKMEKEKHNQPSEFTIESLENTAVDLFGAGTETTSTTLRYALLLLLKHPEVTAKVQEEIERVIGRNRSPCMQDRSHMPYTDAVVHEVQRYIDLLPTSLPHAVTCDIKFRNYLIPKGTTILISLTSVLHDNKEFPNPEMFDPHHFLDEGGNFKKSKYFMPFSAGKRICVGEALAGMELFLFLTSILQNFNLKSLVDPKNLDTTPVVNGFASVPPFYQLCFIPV
# hERG potassium channels, sequence (Q12809 whole entry): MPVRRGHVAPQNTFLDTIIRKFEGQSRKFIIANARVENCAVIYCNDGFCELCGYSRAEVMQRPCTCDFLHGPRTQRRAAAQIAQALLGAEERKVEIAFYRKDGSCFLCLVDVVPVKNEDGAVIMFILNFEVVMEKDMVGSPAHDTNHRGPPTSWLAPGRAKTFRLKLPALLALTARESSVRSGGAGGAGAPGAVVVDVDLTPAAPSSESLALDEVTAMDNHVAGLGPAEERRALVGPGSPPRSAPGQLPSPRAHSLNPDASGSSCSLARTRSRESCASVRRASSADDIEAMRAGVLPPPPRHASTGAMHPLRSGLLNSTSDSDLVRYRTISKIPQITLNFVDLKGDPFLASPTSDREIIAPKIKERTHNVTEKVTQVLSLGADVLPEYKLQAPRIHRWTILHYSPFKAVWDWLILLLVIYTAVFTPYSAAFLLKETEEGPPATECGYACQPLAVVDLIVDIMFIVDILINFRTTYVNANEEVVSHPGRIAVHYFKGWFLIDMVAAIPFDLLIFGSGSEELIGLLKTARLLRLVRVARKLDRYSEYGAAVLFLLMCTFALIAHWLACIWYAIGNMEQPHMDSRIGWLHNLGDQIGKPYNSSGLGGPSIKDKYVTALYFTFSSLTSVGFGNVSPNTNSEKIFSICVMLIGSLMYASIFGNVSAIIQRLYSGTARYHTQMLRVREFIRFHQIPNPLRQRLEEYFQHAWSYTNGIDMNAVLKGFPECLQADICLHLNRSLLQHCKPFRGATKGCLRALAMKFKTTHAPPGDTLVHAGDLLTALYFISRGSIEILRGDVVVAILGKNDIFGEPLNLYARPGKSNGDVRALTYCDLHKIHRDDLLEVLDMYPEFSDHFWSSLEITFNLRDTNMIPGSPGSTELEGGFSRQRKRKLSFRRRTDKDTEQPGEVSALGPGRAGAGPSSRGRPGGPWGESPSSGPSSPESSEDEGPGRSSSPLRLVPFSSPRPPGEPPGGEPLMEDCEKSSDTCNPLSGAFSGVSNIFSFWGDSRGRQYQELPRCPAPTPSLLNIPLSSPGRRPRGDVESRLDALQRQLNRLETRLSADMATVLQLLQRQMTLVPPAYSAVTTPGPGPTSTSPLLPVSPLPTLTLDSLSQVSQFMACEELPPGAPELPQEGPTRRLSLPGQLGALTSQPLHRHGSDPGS
# CYP3A4, sequence (P08684 whole entry): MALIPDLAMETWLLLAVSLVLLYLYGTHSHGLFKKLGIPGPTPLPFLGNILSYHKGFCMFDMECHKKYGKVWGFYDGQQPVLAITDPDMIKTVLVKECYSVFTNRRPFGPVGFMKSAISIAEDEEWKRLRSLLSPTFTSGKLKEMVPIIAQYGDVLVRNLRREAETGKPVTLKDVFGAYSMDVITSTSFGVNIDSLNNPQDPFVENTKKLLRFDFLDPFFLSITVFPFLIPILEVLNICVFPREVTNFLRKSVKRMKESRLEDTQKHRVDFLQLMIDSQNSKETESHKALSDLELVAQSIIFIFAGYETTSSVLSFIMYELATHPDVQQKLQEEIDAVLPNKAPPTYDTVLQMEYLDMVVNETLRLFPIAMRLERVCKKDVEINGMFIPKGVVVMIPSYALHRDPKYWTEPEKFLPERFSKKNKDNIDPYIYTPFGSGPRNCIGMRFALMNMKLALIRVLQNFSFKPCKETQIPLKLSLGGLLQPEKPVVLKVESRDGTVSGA
compound,measurement,setting,value
O=C(Nc1ccc(C(F)(F)F)cc1C(F)(F)F)c1cc(F)ccc1O [A22],pIC50,[1],< 4.48
same,pIC50,[2],5.16
same,"Survival of PAO1-infected worms, combination",[3]; 8 μg/mL A22 and 8 μg/mL PB,synergistically extended the lifespan of the worms
same,"Survival of PAO1-infected worms, monotherapy",[3]; C. elegans N2 infected with P. aeruginosa PAO1,neither A22 nor PB had significant therapeutic effects
same,solubility at 24 h,[4],4 µg/mL
same,HLM Remaining (t = 1 h),[5]; human liver microsomes,23.96%
same,half-life,"[5]; human, liver microsomes, pH 7.4",29.1 min
same,ROS levels,[6],significantly elevating ROS levels
same,CFU under oxidative stress (H2O2),[7],significantly reduced CFU
same,pIC50,[8],4.69
same,"Inhibitory effect on biofilm formation, combination",[9]; 8 μg/mL A22 with 0.25 or 0.5 μg/mL PB,significantly enhanced
same,"Biofilm formation, A22 alone","[9]; 4 and 8 μg/mL, crystal violet and CLSM",potent inhibitory activity against biofilm formation
same,pIC50,[10],< 3.82
same,pIC50,[11],< 3.82
same,"NOX activity, compound alone",[12],significantly increased
same,"NOX activity, in combination with PB",[12],further significant increase
same,pIC50,[13],< 4.48
same,pIC50,[14],6.54
same,pIC50,[15],5.58
same,MLM Remaining (t = 1 h),[16]; mouse liver microsomes,46.31%
same,half-life,"[16]; mouse, liver microsomes, pH 7.4",54.4 min
same,"Bacterial load in infected wounds, combination","[17]; A22 10 mg/kg and PB 1 mg/kg, versus control and monotherapy",significantly reduced bacterial loads in the infected wounds
same,"Bacterial load in infected wounds, monotherapy","[17]; A22 10 mg/kg or PB 1 mg/kg, after 7 days of treatment",neither A22 monotherapy (10 mg/kg) nor PB monotherapy (1 mg/kg) exhibited significant antibacterial effects
same,fraction unbound at 5 h,[18],0.0206
same,Time of complete inhibition of bacterial growth,[19]; A22 10 μmol/L with PB 1 μg/mL,36 h
same,Time of complete inhibition of bacterial growth,[19]; A22 20 μmol/L with PB 1 μg/mL,24 h
same,Effect on bacterial growth when used alone (time-kill),[19],"neither A22 (10 μmol/L = 3.67 μg/mL, or 20 μmol/L = 7.34 μg/mL) nor PB (0.5 or 1 μg/mL) significantly affected bacterial growth"
same,Time of first substantial reduction in CFUs,[19]; A22 combined with PB,2 h
same,pIC50,[20],5.21
same,"ATP levels, monotherapy",[21],reduced ATP levels
same,"Reduction in ATP levels, combined with PB",[21],even more pronounced
same,pIC50,[22],5.73
same,MIC,[23],> 1000 µM
O=C(NNc1ccc([N+](=O)[O-])cc1Cl)c1cc(F)ccc1O [A3],MIC,[23],50 to 100 µM
O=C(Nc1ccc([N+](=O)[O-])cc1O)c1cc(F)ccc1O [A20],MIC,[23],50 to 100 µM
O=C(Nc1ccc([N+](=O)[O-])cc1C(F)(F)F)c1cc(F)ccc1O [A25],MIC,[23],50 to 100 µM
Polymyxin B [reference compound],CFU under oxidative stress (H2O2),[7],did not reduce CFU
same,Effect on bacterial growth when used alone (time-kill),[19],"neither A22 (10 μmol/L = 3.67 μg/mL, or 20 μmol/L = 7.34 μg/mL) nor PB (0.5 or 1 μg/mL) significantly affected bacterial growth"
same,MIC of PB after 14 generations,[24],1024 µg/mL
same,"MIC, antibiotic alone",[23],256 µg/mL
Colistin [reference compound],"MIC, antibiotic alone",[23],> 256 µg/mL
